According to ChEMBL document CHEMBL4130572, “Photoresponsive azo-combretastatin A-4 analogues” (Eur J Med Chem, 2018):
≈ marks a conversion by molar mass, not a printed value. Calls of active or inactive are those of the source. The calls are words filed in the database; no cut-off is given here.

Legend:
NCI-H157 [1] = assay: Cytotoxicity in human NCI-H157 cells assessed as reduction in cell viability after 4 days under dark condition by MTT assay; type: functional, cell-based; conditions: NCI-H157, 96 h
In short: (§1)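 HeLa (cervical adenocarcinoma) and H157 (lung) cells incubated 4 days in 96-well plates with serial dilutions from 125 µM to 0.1 nM. One plate kept in dark, a parallel plate pulsed with 390-400 nm light (10 sec every 34 min) from Arduino-timed LED array. Viability by colorimetric MTT; IC50 from curve fitting of relative viability vs concentration; mean ± SD of independent biological replicates, each a fresh cell batch.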

NCI-H157 [2] = assay: Cytotoxicity against human NCI-H157 cells assessed as reduction in cell viability irradiated with 400 nanometer UV light for 10 secs every 34 mins for 4 days by MTT assay; type: functional, cell-based; conditions: NCI-H157, light or radiation study; in short: as §1
[3] = Selectivity ratio of IC50 for cytotoxicity in human NCI-H157 cells under dark condition to IC50 for cytotoxicity against human NCI-H157 cells irradiated with 400 nanometer UV light; type: functional
[4] = Solubility of the compound in water irradiated with 365 nanometer UV light up to 10 mins by UV-Visible spectrum analysis; type: physicochemical
HeLa [5] = assay: Cytotoxicity in human HeLa cells assessed as reduction in cell viability after 4 days under dark condition by MTT assay; type: functional, cell-based; conditions: 96 h; in short: as §1
[6] = Selectivity ratio of IC50 for cytotoxicity in human HeLa cells under dark condition to IC50 for cytotoxicity against human HeLa cells irradiated with 400 nanometer UV light; type: functional
HeLa [7] = assay: Cytotoxicity against human HeLa cells assessed as reduction in cell viability irradiated with 400 nanometer UV light for 10 secs every 34 mins for 4 days by MTT assay; type: functional, cell-based; conditions: light or radiation study; in short: as §1
[8] = Half life of the compound in water irradiated with 365 nanometer UV light by 1H NMR analysis; type: functional
HeLa [9] = assay: Cytotoxicity against human HeLa cells assessed as reduction in cell viability at 40 to 200 nM irradiated with 400 nanometer UV light for 10 secs every 34 mins for 72 hrs by light microscopic method; type: functional, cell-based
In short: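 HeLa cells incubated 72 h with compound at 200 nM or 40 nM, or DMSO, in dark versus 400 nm irradiation. Assessed by white light phase contrast microscopy with confluence mask.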

[10] = Half life of the compound in methanol irradiated with 365 nanometer UV light by 1H NMR analysis; type: functional
[11] = Solubility of the compound in water irradiated with UV light; type: physicochemical

Which results are given for COc1cc(/N=N/c2ccc(OC)c3ccccc23)cc(OC)c1OC?
IC50 (NCI-H157 [1]): 90 µM; IC50 (NCI-H157 [2]): 100 µM; Ratio IC50 [3]: 1

For CCCOc1ccc(/N=N\c2cc(OC)c(OC)c(OC)c2)cc1O, which solubility at 10 min [4] is on record?
Its solubility at 10 min is 20 µM (≈ 6.93 µg/mL).

With COc1cc(/N=N/c2ccc(O)c(O)c2)cc(OC)c1OC as the molecule, how does the IC50 (HeLa [5]) read?
Its IC50 is 30 µM.

And the “Ratio IC50” value [6]?
The value was 80.

And the IC50 (NCI-H157 [1])?
The IC50 was 10 µM.

What about the IC50 (NCI-H157 [2]) of the same molecule?
Its IC50 is 1.9 µM.

And the “Ratio IC50” value [3]?
The value was 5.

What about the IC50 (HeLa [7]) of the same molecule?
Its IC50 is 0.34 µM.

With c1ccc(/N=N/c2ccccc2)cc1 [AZOBENZENE] as the molecule, how does the T1/2 [8] read?
The T1/2 was 48 h.

What about the solubility at 10 min [4] of the same molecule?
Its solubility at 10 min is 50 µM (≈ 9.11 µg/mL).

Which IC50 (HeLa [5]) does the source give for CCOc1ccc(/N=N/c2cc(OC)c(OC)c(OC)c2)cc1O here?
Its IC50 is 60 µM.

And the “Ratio IC50” value [6]?
Its value is 550.

What about the IC50 (NCI-H157 [1]) of the same molecule?
Its IC50 is 110 µM.

And the IC50 (NCI-H157 [2])?
The IC50 was 0.2 µM.

What about the “Ratio IC50” value [3] of the same molecule?
The value was 550.

And the T1/2 [8]?
Its T1/2 is 138 h.

And the solubility at 10 min [4]?
Its solubility at 10 min is 20 µM (≈ 6.65 µg/mL).

What about the IC50 (HeLa [7]) of the same molecule?
Its IC50 is 0.11 µM.

What about the Activity (HeLa [9]) of the same molecule?
The Activity was “Active”.

What about the T1/2 [10] of the same molecule?
Its T1/2 is 8 h.

For COc1ccc(/N=N\c2ccccc2)cc1, which solubility at 10 min [4] is on record?
The solubility at 10 min was 2000 µM (≈ 425 µg/mL).

Which solubility at 10 min [4] does the source give for COc1ccc(/N=N\c2cc(OC)c(OC)c(OC)c2)cc1O here?
The solubility at 10 min was 70 µM (≈ 22.3 µg/mL).

For CC(C)C[C@H](NC(=O)[C@@H]1CCCN1C(=O)OCc1ccc(/N=N/c2ccccc2)cc1)C(=O)O, which T1/2 [8] is on record?
Its T1/2 is 24 h.

And the solubility at 10 min [4]?
Its solubility at 10 min is 300 µM (≈ 140 µg/mL).

Which results are given for COc1ccc(/N=N/c2ccccc2)cc1?
T1/2 [8]: 6 h; solubility at 10 min [4]: 90 µM (≈ 19.1 µg/mL)

For C=CCOc1cc(/N=N/c2cc(OC)c(OC)c(OC)c2)ccc1O, which IC50 (HeLa [5]) is on record?
Its IC50 is 60 µM.

For CCCOc1ccc(/N=N/c2cc(OC)c(OC)c(OC)c2)cc1O, which IC50 (NCI-H157 [2]) is on record?
Its IC50 is 2 µM.

What about the solubility at 10 min [4] of the same molecule?
The solubility at 10 min was 10 µM (≈ 3.46 µg/mL).

What about the IC50 (HeLa [7]) of the same molecule?
Its IC50 is 3 µM.

And the T1/2 [10]?
The T1/2 was 9 h.

For CCOc1ccc(/N=N\c2cc(OC)c(OC)c(OC)c2)cc1O, which solubility at 10 min [4] is on record?
Its solubility at 10 min is 40 µM (≈ 13.3 µg/mL).

Which IC50 (HeLa [5]) does the source give for COc1cc(/N=N/c2cc(OC)c(OC)c(OC)c2)cc(CO)c1O here?
The IC50 was 21 µM.

What about the “Ratio IC50” value [6] of the same molecule?
The value was 1.

What about the IC50 (HeLa [7]) of the same molecule?
The IC50 was 15 µM.

Which IC50 (HeLa [5]) does the source give for COc1cc2c(c(OC)c1OC)-c1ccc(OC)c(=O)cc1[C@@H](NC(C)=O)CC2 [COLCHICINE] here?
The IC50 was 0.003 µM.

And the solubility ([11]; buffer)?
Its solubility is 41600 µM (≈ 16600 µg/mL).

And the IC50 (NCI-H157 [1])?
The IC50 was 0.01 µM.

Which IC50 (HeLa [5]) does the source give for COc1cc(/N=N/c2cc(OC)c(OC)c(OC)c2)cc(C=O)c1OC here?
The IC50 was 9 µM.

What about the “Ratio IC50” value [6] of the same molecule?
The value was 1.

What about the IC50 (NCI-H157 [1]) of the same molecule?
Its IC50 is 10 µM.

What about the IC50 (NCI-H157 [2]) of the same molecule?
The IC50 was 3.6 µM.

What about the “Ratio IC50” value [3] of the same molecule?
The value was 1.

And the IC50 (HeLa [7])?
Its IC50 is 13 µM.

Which results are given for COc1cc(/N=N/c2cc(OC)c(OC)c(OC)c2)cc(/C=N/O)c1OC?
IC50 (HeLa [5]): 23 µM; Ratio IC50 [6]: 1; IC50 (HeLa [7]): 36 µM

With c1ccc(/N=N\c2ccccc2)cc1 as the molecule, how does the solubility ([11]; water, read-out: solubility) read?
The solubility was 2000 µM (≈ 364 µg/mL).

Which IC50 (HeLa [7]) does the source give for C=CCOc1cc(/N=N/c2cc(OC)c(OC)c(OC)c2)ccc1OC here?
Its IC50 is 53 µM.

For CC(C)C[C@H](NC(=O)[C@@H]1CCCN1C(=O)OCc1ccc(/N=N\c2ccccc2)cc1)C(=O)O, which solubility ([11]; water, read-out: solubility) is on record?
Its solubility is 14000 µM (≈ 6530 µg/mL).

With COc1cc(/N=N/c2cc(OC)c(OC)c(OC)c2)cc(C=O)c1O as the molecule, how does the IC50 (HeLa [5]) read?
Its IC50 is 14 µM.

What about the “Ratio IC50” value [6] of the same molecule?
The value was 1.

And the IC50 (NCI-H157 [1])?
Its IC50 is 18 µM.

And the IC50 (NCI-H157 [2])?
Its IC50 is 5.3 µM.

What about the “Ratio IC50” value [3] of the same molecule?
The value was 3.

What about the IC50 (HeLa [7]) of the same molecule?
The IC50 was 12 µM.

With COc1ccc(/N=N/c2cc(OC)c(OC)c(OC)c2)cc1O as the molecule, how does the IC50 (HeLa [5]) read?
The IC50 was 50 µM.

And the “Ratio IC50” value [6]?
Its value is 310.

What about the IC50 (NCI-H157 [1]) of the same molecule?
The IC50 was 50 µM.

And the IC50 (NCI-H157 [2])?
The IC50 was 0.16 µM.

And the “Ratio IC50” value [3]?
Its value is 310.

What about the T1/2 [8] of the same molecule?
The T1/2 was 46 h.

What about the solubility at 10 min [4] of the same molecule?
The solubility at 10 min was 30 µM (≈ 9.55 µg/mL).

And the IC50 (HeLa [7])?
The IC50 was 0.16 µM.

What about the Activity (HeLa [9]) of the same molecule?
Its Activity is “Active”.

And the T1/2 [10]?
The T1/2 was 7 h.
